The results in this text go back to ChEMBL document CHEMBL4052787, “Development of novel LP1-based analogues with enhanced delta opioid receptor profile” (Bioorg Med Chem, 2017).

SMILES strings stand for the structures. The source made the active and inactive calls. No cut-off for these calls is given here. A value given as a limit tells only on which side of the number the result lay.

In general, Ki refers to a dissociation constant, usually derived from enzyme kinetics or from competition with a known ligand. A low value points to a stronger hold on the target. For orientation: IC50 means the point on the concentration scale where inhibition reaches its midpoint. A word on the ED50: it is the dose at which the effect has come halfway, by size or by number of responders.

Test [1] has as its target Delta-type opioid receptor (Rattus norvegicus, UniProt P33533). The test is described as follows: Displacement of [3H]-DPDPE from DOR in rat brain membranes by liquid scintillation counting analysis. The test is classed as cell membranes, Membrane. A digest of the protocol: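 Rat brain membranes at 0.5 mg/ml protein, 45 min at 35 °C with 2 nM [3H]-DPDPE in 50 mM Tris-HCl pH 7.4. Competitor range 10^-11 to 10^-5 M. Nonspecific binding with 10 μM naloxone. Filtered through PEI-soaked GF/B, scintillation counted. Ki derived; three separate experiments in duplicate.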
A general note: Loss of bound radioactivity is the signal in a displacement assay; it reports binding, not function.

The species entered for test [2] is Rattus norvegicus. The test is described as follows: Antinociceptive activity in rat assessed as reduction in response to heat pretreated with naloxone for 30 mins prior to compound treatment by tail-flick test. The test is classed as functional.
Test [3] can be described thus: Agonist activity at DOR in CD-1 mouse vasa deferentia assessed as inhibition of electrically induced contractions after 5 mins. A digest of the protocol: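 Mouse vas deferens at 0.5 g tension; after equilibration, pulses 20 Hz, 0.5 ms, 1 s duration every 40 s. After 60 min equilibration in Krebs, cumulative compound additions, minimum 5 min apart. Contraction inhibition as percent of baseline; IC50 from linear regression of log concentration–effect curves, at least three trials.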

Test [4] addresses Kappa-type opioid receptor (Cavia porcellus) (UniProt P41144). Description: Antagonist activity at KOR in Dunkin-Hartley guinea pig ileum assessed as inhibition of electrically induced contractions after 5 mins by measuring ratio of IC50 for test compounds in presence and absence of nBNI. A digest of the protocol:
(§1)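 Isolated tissue (ileum for MOR/KOR, vas deferens for DOR) pre-incubated with a 1 μM selective antagonist (NLX or NTI 20 min; norBNI 30 min), then agonist curves repeated. Ke from ratio of IC50 with and without antagonist, by single dose method. Mean ± SEM of four independent tissues.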

The target in another test is mu/kappa opioid receptor (Cavia porcellus, UniProt P41144+P97266). Description: Agonist activity at MOR/KOR in Dunkin-Hartley guinea pig ileum assessed as inhibition of electrically induced contractions after 5 mins. The procedure, abridged:
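Guinea pig ileum longitudinal muscle/myenteric plexus strips from male guinea pigs (200–300 g), 2 g load. Transmural single pulses 0.1 Hz, 0.3 ms, 200 mA. After 60–90 min equilibration in Krebs, compounds added cumulatively, at least 5 min each. Percent inhibition of contraction; IC50 by linear regression of log concentration–effect curves, at least three trials.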

For test [5], the species on record is Rattus norvegicus. The test is described as follows: Ratio of Ki for DOR in rat brain membranes to Ki for MOR in rat brain membranes. The test is classed as cell membranes. The procedure, abridged: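 Ratio of Ki values: DOR Ki (rat brain, [3H]-DPDPE, 2 nM) divided by MOR Ki (rat brain, [3H]-DAMGO, 1 nM), both from 45 min, 35 °C competition binding in 50 mM Tris-HCl pH 7.4.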

In test [6] the target is Kappa-type opioid receptor (Cavia porcellus, UniProt P41144). The test is described as follows: Displacement of [3H]-(+)-U69,593 from KOR in guinea pig brain membranes by liquid scintillation counting analysis. The format is cell membranes, Membrane. The procedure, abridged: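 Guinea pig brain membranes (0.5 mg/ml) incubated 30 min at 30 °C with 1 nM [3H]-(+)-U69,593. Compounds tested from 10^-11 to 10^-5 M. Nonspecific binding with 10 μM unlabeled naloxone. GF/B filtration, liquid scintillation counting. Ki calculated; means of three experiments, each in duplicate.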
Kappa-type opioid receptor, sequence (P41144 whole entry): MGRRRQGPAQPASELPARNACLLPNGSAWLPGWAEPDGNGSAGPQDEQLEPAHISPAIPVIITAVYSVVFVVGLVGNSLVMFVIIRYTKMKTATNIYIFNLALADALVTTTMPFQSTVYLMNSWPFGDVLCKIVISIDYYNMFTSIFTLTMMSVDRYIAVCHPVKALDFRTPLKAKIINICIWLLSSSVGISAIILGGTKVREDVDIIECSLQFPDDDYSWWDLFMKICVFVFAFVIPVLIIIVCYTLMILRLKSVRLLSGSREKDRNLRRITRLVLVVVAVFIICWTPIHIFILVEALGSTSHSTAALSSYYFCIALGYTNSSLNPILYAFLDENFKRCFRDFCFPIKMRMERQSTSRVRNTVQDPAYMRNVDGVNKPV

For test [7], the system named is Rattus norvegicus. Description: Antinociceptive activity in rat assessed as reduction in response to heat administered ip measured 240 mins post dose by tail-flick test. The test is classed as functional, organism-based. (In general: In hot-plate and tail-flick tests a longer latency is read as antinociception.)
The species entered for the next test is Mus musculus. Description: Antagonist activity at DOR in CD-1 mouse vasa deferentia assessed as inhibition of electrically induced contractions after 5 mins by measuring ratio of IC50 for test compounds in presence and absence of […]. The procedure, abridged: as §1
In a further test the target is Mu-type opioid receptor (Rattus norvegicus, UniProt P33535). Description: Displacement of [3H]-DAMGO from MOR in rat brain membranes by liquid scintillation counting analysis. The format is cell membranes, Membrane. The procedure, abridged: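 Rat brain membranes, 0.4 mg/ml protein, incubated 45 min at 35 °C with 1 nM [3H]-DAMGO in 50 mM Tris-HCl pH 7.4. Filtration on PEI-presoaked GF/B filters, scintillation counting. Ki calculated; three experiments, each in duplicate.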
Mu-type opioid receptor, sequence (P33535 whole entry): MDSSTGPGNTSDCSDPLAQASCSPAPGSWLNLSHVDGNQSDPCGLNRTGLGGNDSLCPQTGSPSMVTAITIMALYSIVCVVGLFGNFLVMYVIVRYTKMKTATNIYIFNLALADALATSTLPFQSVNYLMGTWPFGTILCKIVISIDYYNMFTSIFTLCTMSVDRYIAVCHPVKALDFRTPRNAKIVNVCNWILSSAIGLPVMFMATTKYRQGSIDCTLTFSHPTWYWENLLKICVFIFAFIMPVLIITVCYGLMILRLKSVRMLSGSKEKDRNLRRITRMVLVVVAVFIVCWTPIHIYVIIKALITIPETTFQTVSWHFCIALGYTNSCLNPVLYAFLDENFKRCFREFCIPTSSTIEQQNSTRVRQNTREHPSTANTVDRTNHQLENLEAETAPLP

Test [8] concerns the target Mu-type opioid receptor (Cavia porcellus) (UniProt P97266). Description: Antagonist activity at MOR in Dunkin-Hartley guinea pig ileum assessed as inhibition of electrically induced contractions after 5 mins by measuring ratio of IC50 for test compounds in presence and absence of NLX. A digest of the protocol: as §1
For test [9], the target named is Kappa-type opioid receptor (Cavia porcellus) (UniProt P41144). The test is described as follows: Potency index, ratio of LP1 Ki to compound Ki for KOR in guinea pig brain membranes. The format is cell membranes. Conditions: Membrane.
Kappa-type opioid receptor (Cavia porcellus), sequence (P41144 whole entry): as the sequence (P41144 whole entry) above
A short description of test [10]: Ratio of Ki for KOR in guinea pig brain membranes to Ki for MOR in rat brain membranes. The format is cell membranes. The procedure, abridged: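 Ratio of KOR Ki (guinea pig brain, 1 nM [3H]-(+)-U69,593, 30 min at 30 °C) to MOR Ki (rat brain, 1 nM [3H]-DAMGO, 45 min at 35 °C).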
The subject of test [11] is Rattus norvegicus. The test is described as follows: Antinociceptive activity in rat assessed as reduction in response to heat administered ip measured 60 mins post dose by tail-flick test. The format is functional.
The subject of test [12] is Rattus norvegicus. Description: Antinociceptive activity in rat assessed as reduction in response to heat administered ip measured 45 to 180 mins post dose by tail-flick test. The format is functional, organism-based.

Delta-type opioid receptor, sequence (P33533 whole entry): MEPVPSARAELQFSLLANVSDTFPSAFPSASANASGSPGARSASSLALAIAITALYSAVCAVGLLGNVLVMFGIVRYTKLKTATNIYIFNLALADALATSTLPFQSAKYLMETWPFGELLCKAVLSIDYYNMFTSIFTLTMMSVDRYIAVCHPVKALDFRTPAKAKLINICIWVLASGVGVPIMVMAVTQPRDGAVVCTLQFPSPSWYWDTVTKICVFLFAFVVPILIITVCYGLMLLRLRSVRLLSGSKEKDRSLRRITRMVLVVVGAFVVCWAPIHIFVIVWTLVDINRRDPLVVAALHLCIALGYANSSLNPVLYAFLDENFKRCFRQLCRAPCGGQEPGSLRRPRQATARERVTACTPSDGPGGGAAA
Mu-type opioid receptor (Cavia porcellus), sequence (P97266 whole entry): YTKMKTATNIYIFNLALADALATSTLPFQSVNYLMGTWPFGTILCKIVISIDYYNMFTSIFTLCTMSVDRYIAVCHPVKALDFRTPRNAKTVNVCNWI

`C[C@H]1[C@H]2Cc3ccc(O)cc3[C@]1(C)CCN2C[C@@H](O)c1ccccc1`: the results for the Ki (in test [1]; in [6]; at Mu-type opioid receptor) were 0.8 nM, 2.22 nM and 0.5 nM, respectively. In addition, the result in the test filed under Rattus norvegicus [2] was inactive. Also, the IC50 was determined as 11.8 nM in test [3] and 9.9 nM at mu/kappa opioid receptor. In addition, the Ke in test [4] was determined as 9 nM; in the test listed under Mus musculus, 5.4 nM; in [8], 21 nM. The Ratio Ki in the test listed under Rattus norvegicus [5] came to 1.6; in test [9], 49; in [10] it was 4.44. For the same compound, the Activity entry with Rattus norvegicus [7] is “Dose-dependent effect”.

For `C[C@H]1[C@H]2Cc3ccc(O)cc3[C@]1(C)CCN2CCC(=O)Nc1ccccc1`, the half-inhibitory concentration (IC50) is 1240 nM in test [3] and 1.9 nM on mu/kappa opioid receptor. Further, the Ke in [4] was 10.8 nM; in test [8], 2.3 nM. In addition, the Ratio Ki in the test filed under Rattus norvegicus [5] worked out at 33.8; in test [10], 132.

For `C[C@H]1[C@H]2Cc3ccc(O)cc3[C@]1(C)CCN2C[C@H](O)c1ccccc1`, the Ki turned out to be 9.6 nM in test [1], 7.3 nM in test [6] and 2.47 nM on Mu-type opioid receptor. The result in the test filed under Rattus norvegicus [2] was inactive. The IC50 in [3] was 10.8 nM; at mu/kappa opioid receptor, 49.2 nM. The Ke in test [4] was determined as 20 nM; in the test filed under Mus musculus, 4 nM; in test [8], 35 nM. Besides, the Ratio Ki in the test filed under Rattus norvegicus [5] amounted to 3.88; in test [9] it was 15; in test [10], 2.95. Also, the Activity result in the test with Rattus norvegicus [7] is “Dose-dependent effect”.

`CN1CC[C@]23c4c5ccc(O)c4O[C@H]2[C@@H](O)C=C[C@H]3[C@H]1C5`: the outcome with Rattus norvegicus [11] was inactive.

For the compound `COC(CN1CC[C@@]2(C)c3cc(O)ccc3C[C@@H]1[C@@H]2C)c1ccccc1` (stereo partly specified), the values for the Ki (in test [1]; in [6]; on Mu-type opioid receptor) were 6.6 nM, 15.2 nM and 1.08 nM, respectively. In addition, the outcome in the test filed under Rattus norvegicus [2] was inactive. Also, in the test with Rattus norvegicus [11] (1 h), the ED50 turned out to be 0.9 mg/kg. Also, the result in the test with Rattus norvegicus [12] was Active. Also, the IC50 in test [3] was 4.4 nM; on mu/kappa opioid receptor it was 21.5 nM. The Ke in test [4] was greater than 3000 nM; in the test listed under Mus musculus, 3.9 nM; in [8], 19 nM. Besides, the Ratio Ki was found to be 6.1 in the test filed under Rattus norvegicus [5], 7 in test [9] and 14.1 in [10]. Moreover, the Activity result in the test with Rattus norvegicus [7] was “Dose-dependent effect”.

Take `C[C@H]1[C@H]2Cc3ccc(O)cc3[C@]1(C)CCN2CC(C)(O)c1ccccc1` (stereo partly specified): the inhibition constant (Ki) in test [1] was 160 nM; in test [6] it was 10.5 nM; on Mu-type opioid receptor, 60 nM. The IC50 in test [3] turned out to be 794 nM; at mu/kappa opioid receptor, 194.4 nM. The Ratio Ki in the test filed under Rattus norvegicus [5] stood at 2.66; in test [9], 10; in test [10], 0.17.
